From ChEMBL document CHEMBL4261585, “Synthesis of 1,2,3-triazole linked 4(3H)-Quinazolinones as potent antibacterial agents against multidrug-resistant Staphylococcus aureus” (Eur J Med Chem, 2018)
In brackets after ≈: the same amount, converted by molar mass.

Columns and labels:
Staphylococcus aureus [1] = experiment: Antibacterial activity against vancomycin-resistant Staphylococcus aureus VRS12 by CLSI method; format: functional
In short: (§1)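 Broth microdilution to CLSI. A single colony from Mueller-Hinton agar is grown overnight in cation-supplemented MHB at 37 °C with shaking, 18–24 h. Levofloxacin is the reference. MIC is the lowest concentration with no visible growth, from three independent runs in duplicate.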

Staphylococcus aureus [2] = experiment: Antibacterial activity against vancomycin-resistant Staphylococcus aureus VRS4 by CLSI method; format: functional; in short: as §1
Staphylococcus aureus [3] = experiment: Antibacterial activity against vancomycin-resistant Staphylococcus aureus VRS1 by CLSI method; format: functional; in short: as §1
Acinetobacter baumannii = experiment: Antibacterial activity against Acinetobacter baumannii BAA-1605 after 16 to 18 hrs by CLSI method; format: functional
In short: (§2)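 Broth microdilution MIC per CLSI. A single colony from Mueller-Hinton agar is grown overnight in cation-supplemented Mueller-Hinton broth (37 °C, shaking, 18–24 h). Incubation is 37 °C for 16–18 h. MIC is the lowest concentration with no visible growth. Three independent runs, each in duplicate.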

[4] = Selectivity index, ratio of CC50 for African green monkey Vero cells to MIC for Staphylococcus aureus ATCC 29213; format: toxicity; conditions: read-out: Selectivity Index
In short: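 Selectivity index is calculated as the Vero CC50 divided by the MIC against S. aureus ATCC 29213. CC50 comes from a 72 h MTT assay at 100–5 mg/L. MIC comes from CLSI broth microdilution at ~10⁶ CFU/mL, 37 °C, 16–18 h.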

Klebsiella pneumoniae = experiment: Antibacterial activity against Klebsiella pneumoniae ATCC BAA-1705 after 16 to 18 hrs by CLSI method; format: functional; in short: as §2
Pseudomonas aeruginosa = experiment: Antibacterial activity against Pseudomonas aeruginosa ATCC 27853 after 16 to 18 hrs by CLSI method; format: functional; in short: as §2
[5] = Cytotoxicity against African green monkey Vero cells after 72 hrs by MTT assay; format: cell-based; conditions: chlorocebus sabaeus
In short: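 Vero cells are seeded at ~10³ per well and held 24 h at 37 °C, 5% CO₂. Compound at 100–5 mg/L is then added for 72 h. MTT is added at […], and formazan is dissolved in DMSO and read at 540 nm. CC50 is the lowest concentration giving 50% loss of viability. Doxorubicin is the positive control. Triplicate experiments.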

Escherichia coli = experiment: Antibacterial activity against Escherichia coli ATCC 25922 after 16 to 18 hrs by CLSI method; format: functional; in short: as §2
Mycobacteroides chelonae = experiment: Antimycobacterial activity against Mycobacterium chelonae by pesto blue-dye based broth microdilution assay; format: functional
[6] = tested on: Mycobacteroides abscessus; experiment: Antimycobacterial activity against Mycobacterium abscessus by pesto blue-dye based broth microdilution assay; format: functional
Staphylococcus aureus [7] = experiment: Antibacterial activity against Staphylococcus aureus ATCC 29213 after 16 to 18 hrs by CLSI method; format: functional; in short: as §2
[8] = tested on: Mycobacterium tuberculosis; experiment: Antimycobacterial activity against Mycobacterium tuberculosis H37Rv ATCC 27294 after 7 days by pesto blue-dye based broth microdilution assay; format: functional; conditions: H37Rv ATCC 27294, 168 h
In short: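 Broth microdilution in Middlebrook 7H9 with 10% ADC-Tween-80 (0.2% glycerol, 0.05% Tween-80). Compound is added from 10 mg/mL DMSO stocks as two-fold dilutions, 64–0.5 mg/L. Plates are incubated 7 days at 37 °C and read with PrestoBlue resazurin dye. MIC is the lowest concentration inhibiting visible growth, three replicates in duplicate.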

[9] = tested on: Mycolicibacterium fortuitum; experiment: Antimycobacterial activity against Mycobacterium fortuitum by pesto blue-dye based broth microdilution assay; format: functional
Staphylococcus aureus [10] = experiment: Antibacterial activity against methicillin-resistant Staphylococcus aureus NR10192 by CLSI method; format: functional; in short: as §1
Staphylococcus aureus [11] = experiment: Antibacterial activity against methicillin-resistant Staphylococcus aureus NR10194 by CLSI method; format: functional; in short: as §1
Staphylococcus aureus [12] = experiment: Antibacterial activity against methicillin-resistant Staphylococcus aureus NR10129 by CLSI method; format: functional; in short: as §1
Staphylococcus aureus [13] = experiment: Antibacterial activity against methicillin-resistant Staphylococcus aureus NR10186 by CLSI method; format: functional; in short: as §1
Staphylococcus aureus [14] = experiment: Antibacterial activity against methicillin-resistant Staphylococcus aureus NR10193 by CLSI method; format: functional; in short: as §1
Staphylococcus aureus [15] = experiment: Antibacterial activity against methicillin-resistant Staphylococcus aureus NR10198 by CLSI method; format: functional; in short: as §1
Staphylococcus aureus [16] = experiment: Antibacterial activity against methicillin-resistant Staphylococcus aureus NR10191 by CLSI method; format: functional; in short: as §1
Staphylococcus aureus [17] = experiment: Antibacterial activity against methicillin-resistant Staphylococcus aureus NR119 by CLSI method; format: functional; in short: as §1
Staphylococcus aureus [18] = experiment: Antibacterial activity against methicillin-sensitive Staphylococcus aureus ATCC 29213 by CLSI method; format: functional; in short: as §1

| SMILES | MIC (Acinetobacter baumannii) [µg/mL] | MIC (Klebsiella pneumoniae) [µg/mL] | MIC (Pseudomonas aeruginosa) [µg/mL] | MIC (Escherichia coli) [µg/mL] | MIC (Mycobacteroides chelonae) [µg/mL] | MIC [6] [µg/mL] | MIC (Staphylococcus aureus [7]) [µg/mL] | MIC [8] [µg/mL] | MIC [9] [µg/mL] | further results |
| --- | --- | --- | --- | --- | --- | --- | --- | --- | --- | --- |
| CN[C@H](CC(C)C)C(=O)N[C@H]1C(=O)N[C@@H](CC(N)=O)C(=O)N[C@H]2C(=O)N[C@H]3C(=O)N[C@H](C(=O)N[C@H](C(=O)O)c4cc(O)cc(O)c4-c4cc3ccc4O)[C@H](O)c3ccc(c(Cl)c3)Oc3cc2cc(c3O[C@@H]2O[C@H](CO)[C@@H](O)[C@H](O)[C@H]2O[C@H]2C[C@](C)(N)[C@H](O)[C@H](C)O2)Oc2ccc(cc2Cl)[C@H]1O [VANCOMYCIN] | – | – | – | – | – | – | – | – | – | MIC (Staphylococcus aureus [1]): > 64 µg/mL; MIC (Staphylococcus aureus [2]): > 64 µg/mL; MIC (Staphylococcus aureus [3]): > 64 µg/mL |
| N#Cc1ccc(/C=C/c2nc3ccccc3c(=O)n2-c2cccc(OCc3cn(-c4ccc(Cl)cc4)nn3)c2)cc1 | > 64 | > 64 | > 64 | > 64 | > 64 | > 64 | 0.5 (≈ 0.898 µM) | > 64 | > 64 | selectivity ratio [4]: 40; CC50 at 72 h [5]: 20 µg/mL (≈ 35.9 µM) |
| Cc1cccc(-n2cc(COc3cccc(-n4c(/C=C/c5ccc(C#N)cc5)nc5ccccc5c4=O)c3)nn2)c1 | > 64 | > 64 | > 64 | > 64 | > 64 | > 64 | 0.5 (≈ 0.932 µM) | > 64 | > 64 | selectivity ratio [4]: 40; CC50 at 72 h [5]: 20 µg/mL (≈ 37.3 µM) |
| O=c1c2ccccc2nc(/C=C/c2ccc(Cl)cc2)n1-c1cccc(OCc2cn(-c3cccc(F)c3)nn2)c1 | > 64 | > 64 | > 64 | > 64 | > 64 | > 64 | 4 (≈ 7.27 µM) | > 64 | > 64 | – |
| N#Cc1ccc(/C=C/c2nc3ccccc3c(=O)n2-c2cccc(OCc3cn(-c4cccc(F)c4)nn3)c2)cc1 | > 64 | > 64 | > 64 | > 64 | > 64 | > 64 | 0.5 (≈ 0.925 µM) | > 64 | > 64 | – |
| COc1ccc(-n2cc(COc3cccc(-n4c(/C=C/c5ccc(C#N)cc5)nc5ccccc5c4=O)c3)nn2)cc1 | > 64 | > 64 | > 64 | > 64 | > 64 | > 64 | 4 (≈ 7.24 µM) | > 64 | > 64 | – |
| Cc1nc2ccccc2c(=O)n1-c1cccc(OCc2cn(-c3cccc(C(=O)O)c3)nn2)c1 | > 64 | > 64 | > 64 | > 64 | > 64 | > 64 | > 64 | > 64 | > 64 | – |
| COc1ccc(Cn2cc(COc3cccc(-n4c(/C=C/c5ccc(C#N)cc5)nc5ccccc5c4=O)c3)nn2)cc1 | > 64 | > 64 | > 64 | > 64 | > 64 | > 64 | 0.5 (≈ 0.882 µM) | > 64 | > 64 | – |
| C[C@@H](O)[C@H]1C(=O)N2C(C(=O)O)=C(S[C@@H]3CN[C@H](C(=O)N(C)C)C3)[C@H](C)[C@H]12 [MEROPENEM] | – | – | – | – | – | – | – | – | – | MIC (Staphylococcus aureus [1]): > 64 µg/mL; MIC (Staphylococcus aureus [10]): 64 µg/mL (≈ 167 µM); MIC (Staphylococcus aureus [11]): 4 µg/mL (≈ 10.4 µM); MIC (Staphylococcus aureus [2]): > 64 µg/mL; MIC (Staphylococcus aureus [3]): > 64 µg/mL; MIC (Staphylococcus aureus [12]): 16 µg/mL (≈ 41.7 µM); MIC (Staphylococcus aureus [13]): 16 µg/mL (≈ 41.7 µM); MIC (Staphylococcus aureus [14]): > 64 µg/mL; MIC (Staphylococcus aureus [15]): > 64 µg/mL; MIC (Staphylococcus aureus [16]): > 64 µg/mL; MIC (Staphylococcus aureus [17]): > 64 µg/mL; MIC (Staphylococcus aureus [18]): 4 µg/mL (≈ 10.4 µM) |
| Cc1nc2ccccc2c(=O)n1-c1cccc(OCc2cn(-c3ccc(F)c(Cl)c3)nn2)c1 | > 64 | > 64 | > 64 | > 64 | > 64 | > 64 | > 64 | > 64 | > 64 | – |
| O=c1c2ccccc2nc(/C=C/c2ccc(Cl)cc2)n1-c1cccc(-n2cc(-c3ccccc3)nn2)c1 | > 64 | > 64 | > 64 | > 64 | > 64 | > 64 | > 64 | > 64 | > 64 | – |
| Cc1nc2ccccc2c(=O)n1-c1cccc(OCc2cn(-c3ccc(Cl)cc3)nn2)c1 | > 64 | > 64 | > 64 | > 64 | > 64 | > 64 | > 64 | > 64 | > 64 | – |
| Cc1ccc(-n2cc(COc3cccc(-n4c(C)nc5ccccc5c4=O)c3)nn2)cc1[N+](=O)[O-] | > 64 | > 64 | > 64 | > 64 | > 64 | > 64 | > 64 | > 64 | > 64 | – |
| C[C@H]1COc2c(N3CCN(C)CC3)c(F)cc3c(=O)c(C(=O)O)cn1c23.C[C@H]1COc2c(N3CCN(C)CC3)c(F)cc3c(=O)c(C(=O)O)cn1c23.O [LEVOFLOXACIN] | – | 64 | 0.5 | – | – | – | 0.125 | – | – | MIC (Staphylococcus aureus [1]): 32 µg/mL; MIC (Staphylococcus aureus [10]): 8 µg/mL; MIC (Staphylococcus aureus [11]): 0.5 µg/mL; MIC (Staphylococcus aureus [2]): > 64 µg/mL; MIC (Staphylococcus aureus [3]): 32 µg/mL; MIC (Staphylococcus aureus [12]): 0.5 µg/mL; MIC (Staphylococcus aureus [13]): 8 µg/mL; MIC (Staphylococcus aureus [14]): 32 µg/mL; MIC (Staphylococcus aureus [15]): 32 µg/mL; MIC (Staphylococcus aureus [16]): 32 µg/mL; MIC (Staphylococcus aureus [17]): 16 µg/mL; MIC (Staphylococcus aureus [18]): 0.5 µg/mL |
| N#Cc1ccc(/C=C/c2nc3ccccc3c(=O)n2-c2cccc(OCc3cn(Cc4ccc([N+](=O)[O-])cc4)nn3)c2)cc1 | > 64 | > 64 | > 64 | > 64 | > 64 | > 64 | 2 (≈ 3.44 µM) | > 64 | > 64 | – |
| COc1ccc(-n2cc(COc3cccc(-n4c(C)nc5ccccc5c4=O)c3)nn2)cc1 | > 64 | > 64 | > 64 | > 64 | > 64 | > 64 | > 64 | > 64 | > 64 | – |
